According to the RNAGym collection of RNA variant scans (doi:10.1038/s41586-018-0170-7):

B1: tRNA (parent)
chain: GUUCCGUUGGCGUAAUGGUAACGCGUCUCCCUCCUAAGGAGAAGACUGCGGGUUCGAGUCCCGUACGGAACG

Variants of: B1
Test: yeast fitness, log relative to wild type (ln ratio); higher = fitter; tRNA-Arg(CCU), competitive growth, 37 C, 1 M NaCl
Outline: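 Variants were counted by 125 bp paired-end Illumina sequencing after pools of a combinatorial tRNA-Arg(CCU) library, held on a HIS3 centromeric plasmid in BY4742 lacking the chromosomal gene, grew ~6.5 generations (~26.5 h) in SC-HIS 1M NaCl at 37 °C. Each genotype's fitness is the natural log of its generations relative to the wild type's. Generations were OD-scaled log2 output/input frequencies, inverse-variance weighted over replicates.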

Variant	yeast fitness (ln)
U2C G6U C46U C66U A70G C71U	-0.0117
U2G G6A C46U A70G C71U	-0.144
G1A U2C C27U C46U C66U A70G C71U	-0.0522
U2C C66U A70G	-0.00448
G1A G6A C46U A70G C71U	-0.208
G6A C27U A43C C46U C66A A70U	-0.193
G6A C27U C46U C66U A70U C71U	-0.237
U2G C27U C46U A70U C71U	-0.0474
G1A U2C G6A C27U A43C C46U C66U A70U C71U	-0.252
U2G A43C C66A A70U	-0.0996
G6A C27U A43C C46U A69G A70U	-0.16
U2C C27U C46U C66U A69G A70G	-0.0845
U2G C27U C46U C66U A69G C71U	-0.312
U2C G6A C27U A43C C66U A69G A70G	-0.0511
G1A C27U A43C C46U C66A A70G C71U	-0.211
G1A U2C C46U A70U C71U	-0.0299
U2G A43C A70U	-0.00614
G1A G6A A43C C66A A70G C71U	-0.297
U2G G6U C46U A70G C71U	-0.165
G6U C27U A43C C46U C66A A70G C71U	-0.211
U2G G6U C27U C66A A69G A70U C71U	-0.369

Variant	yeast fitness (ln)
G1A U2G G6A C46U A69G A70U	-0.165
U2G G6U A43C C66U A69G C71U	-0.408
G1A U2G G6A C27U C66U C71U	-0.344
U2G G6A A43C C46U A69G A70G	-0.169
U2C G6A C27U C46U A70U	-0.0585
U2G G6U C46U C66U A69G C71U	-0.252
G1A G6A A43C C46U A70G C71U	-0.214
U2C G6A C66A A70G C71U	-0.286
G6A C27U A43C C66A A69G A70U C71U	-0.54
G1A G6U C27U A43C C46U C66U A70G C71U	-0.596
U2C G6A C27U A43C A70U C71U	-0.243
G1A U2G A70U	-0.124
G1A U2C C27U A43C C46U A69G A70U C71U	-0.215
G1A A43C C66U A69G A70G	-0.243
G1A U2C C27U A43C A70U	-0.111
G1A U2G G6U C27U A43C C66U C71U	-0.518
U2C G6U C46U A69G A70G	-0.0922
G6U C66A A70G C71U	-0.233
U2G G6U C27U C66U A70U	-0.342
G1A U2G G6U C46U C66A A69G A70G C71U	-0.416
G6U A43C C46U C66A A70G C71U	-0.227

Variant	yeast fitness (ln)
G1A U2C C27U A43C C46U C66U A69G A70U	-0.218
G1A U2G G6A C27U C66U A70U C71U	-0.164
G6U C27U A43C C46U	-0.155
C27U A43C C46U C66A	-0.0786
U2C G6A A69G A70G C71U	-0.394
G6U C27U C66A A70G	-0.0711
G1A U2G G6A C66U A70G C71U	-0.578
C27U A43C C71U	-0.114
G6U C27U C46U C66A A69G	-0.0559
G1A U2G G6A C27U A43C C66A A69G A70G C71U	-0.351
G1A U2G G6A C27U C46U C66A A69G A70G C71U	-0.317
G6A C27U C66A A69G A70U	-0.243
G1A U2G G6U C27U C66U A70U	-0.386
G1A C46U A69G A70G C71U	-0.0298
G1A U2G C46U C66U A69G A70G C71U	-0.195
U2G G6A A43C C71U	-0.195
G1A G6U A43C C66U C71U	-0.333
U2C G6U C27U C66U A69G A70U C71U	-0.566
U2C G6U C66A C71U	-0.294
G1A U2G A43C C46U A69G A70U	-0.132
U2C G6U C27U C46U C66U A70G C71U	-0.177

Variant	yeast fitness (ln)
G1A U2G C27U C46U C66A A70G	-0.195
G6U C27U C66U A69G	-0.276
G6U C27U C46U C66U A69G A70G C71U	-0.321
G1A C46U C66U A69G	-0.202
U2C G6A A43C C46U C66A A69G A70G C71U	-0.112
U2G G6A A43C	-0.0921
G1A U2C C27U A69G C71U	-0.131
G1A U2G C27U A43C C66A A70G	-0.255
G1A U2G	-0.0263
G1A U2G G6U C27U C46U C66A A69G A70U C71U	-0.513
G1A C27U C46U C71U	-0.0338
G6U C46U C71U	-0.413
G1A U2C G6A C27U C66U A69G A70G C71U	-0.0671
G6A C27U C66A A70U C71U	-0.246
U2G A70U	-0.00577
U2G G6A C27U A43C C66U A69G A70U C71U	-0.434
G1A U2G G6U A43C C46U C66A A69G A70U	-0.256
G1A A43C A69G	-0.145
C46U C66A A69G A70G C71U	-0.0571
C66U A70U C71U	-0.135
G6A C46U C66A A70G C71U	-0.169
